Converted amounts (≈) assume the structure as drawn. The source made the active and inactive calls. No cut-off for these calls is given here.
Legend:
Assay type in all cases: functional, cell-based
A549 = assay: Antiproliferative activity against human A549 cells assessed as inhibition of cell proliferation after 72 hrs by CCK8 assay; details: A549, 72 h
Procedure, shortened: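 A549 cells grown in RPMI 1640 with 10% FBS and penicillin/streptomycin at 37 °C, 5% CO2. Cells adhered overnight, then treated with compound for 72 h. CCK-8 added for 2 h at 37 °C, absorbance read at 450 nm. Mitomycin served as positive control. Run in duplicate.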

HT-1080 = assay: Antiproliferative activity against human HT1080 cells assessed as inhibition of cell proliferation after 72 hrs by CCK8 assay; details: HT-1080, 72 h
Procedure, shortened: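 HT1080 fibrosarcoma cells cultured in alpha-MEM with 10% FBS and penicillin/streptomycin, 37 °C, 5% CO2. Seeded, allowed to adhere overnight, then incubated with compound for 72 h. CCK-8 added for 2 h, then A450 read. Mitomycin was the positive control. Duplicate experiments.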

HepG2 = assay: Antiproliferative activity against human HepG2 cells assessed as inhibition of cell proliferation after 72 hrs by CCK8 assay; details: HepG2, 72 h
Procedure, shortened: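 HepG2 cells maintained in DMEM with 10% FBS and penicillin/streptomycin at 37 °C, 5% CO2. After overnight adherence, compound exposure lasted 72 h. Viable cells detected with CCK-8 (2 h incubation) by absorbance at 450 nm. Positive control was mitomycin. Assays in duplicate.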

HUVEC [1] = assay: Antiangiogenic activity against human HUVEC assessed as inhibition of endothelial cell tube formation at 1 ug/ml after 22 hrs by Matrigel assay
Procedure, shortened: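 HUVECs (passages 2–6) seeded at 25 000 cells/well onto a Matrigel layer and exposed to compound for 22 h; images taken 22 h after plating at ×40. Capillary tube formation scored as total length of capillary structures in two representative fields per experiment. Colchicine served as positive control.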

HUVEC [2] = assay: Antiproliferative activity against human HUVEC assessed as inhibition of cell proliferation after 72 hrs by CCK8 assay
Procedure, shortened: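 HUVECs at passages 2–6 grown in endothelial cell medium with 0.03 mg/mL endothelial cell growth supplement, 10% FBS, 0.1 mg/mL heparin and penicillin/streptomycin. Cells adhered overnight, then compound added for 72 h at 37 °C, 5% CO2. CCK-8 added for 2 h and absorbance read at 450 nm. Mitomycin positive control; duplicates.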

IC50 (A549) [µg/mL] | IC50 (HT-1080) [µg/mL] | IC50 (HepG2) [µg/mL] | Structure (SMILES) | inhibition (HUVEC [1]) | IC50 (HUVEC [2]) [µg/mL]
16.2 (≈ 64.8 µM) | 17.4 (≈ 69.5 µM) | 25.3 (≈ 101 µM) | C[C@@H]1C(=O)O[C@@H]2C[C@@]3(C)CCC[C@H](C)[C@@]34O[C@H]4[C@H]12 [DIHYDROEPOXYALANTOLACTONE] |  | 
> 50 | > 50 | > 50 | C=C1CCC[C@]2(C)C[C@H]3OC(=O)[C@@H](C)[C@H]3C[C@@H]12 [DIHYDROISOALANTOLACTONE] |  | 
> 50 | > 50 | > 50 | C=C1C[C@H](O)C[C@]2(C)C[C@H]3OC(=O)[C@](C)(O)[C@H]3C[C@@H]12 [RACEMOSALACTONE D] |  | 
> 50 | > 50 | > 50 | C=C1C[C@H](O)C[C@]2(C)C[C@H]3OC(=O)[C@H](C)[C@H]3C[C@@H]12 |  | 
22.5 (≈ 90.8 µM) | > 50 | > 50 | CC1=C2C[C@@H]3[C@H](C)C(=O)O[C@@H]3C[C@@]2(C)CCC1=O |  | 
0.38 (≈ 1.64 µM) | 0.795 (≈ 3.42 µM) | 1.77 (≈ 7.62 µM) | C=C1C(=O)O[C@@H]2C[C@@]3(C)CCCC(=C)[C@@H]3C[C@H]12 [ISOALANTOLACTONE] | Active | 2.5 (≈ 10.8 µM)
> 50 | > 50 | > 50 | C=C1C[C@H](O)C[C@]2(C)C[C@H]3OC(=O)[C@@H](C)[C@H]3C[C@@H]12 |  | 
2.65 (≈ 10.7 µM) | 3.51 (≈ 14.1 µM) | 3.78 (≈ 15.2 µM) | C=C1C(=O)O[C@@H]2C[C@@]3(C)CCC[C@]4(CO4)[C@@H]3C[C@H]12 |  | 
24.8 (≈ 106 µM) | > 50 | > 50 | C[C@@H]1C(=O)O[C@@H]2C[C@@]3(C)CCC[C@H](C)C3=C[C@H]12 |  | 
> 50 | > 50 | > 50 | C[C@@H]1C(=O)O[C@@H]2C[C@@]3(C)CCC[C@]4(CO4)[C@@H]3C[C@H]12 |  | 

The remaining lines, values behind:

Structure (SMILES) | IC50 (A549) [µg/mL] | IC50 (HT-1080) [µg/mL] | IC50 (HepG2) [µg/mL] | inhibition (HUVEC [1]) | IC50 (HUVEC [2]) [µg/mL]
C[C@H]1CCC[C@]2(C)C[C@H]3OC(=O)[C@](C)(O)[C@H]3C=C12 | > 50 | > 50 | > 50 |  | 
C=C1C(=O)O[C@@H]2C[C@@]3(C)CC[C@@H](O)C(=C)[C@@H]3C[C@H]12 [ISOTELEKIN] | 1.47 (≈ 5.92 µM) | 2.44 (≈ 9.83 µM) | 4.19 (≈ 16.9 µM) |  | 
C=C1C(=O)O[C@@H]2C[C@@]3(C)CCC[C@H](C)C3=C[C@H]12 [HELENINE] | 0.55 (≈ 2.37 µM) | 0.696 (≈ 3 µM) | 1.3 (≈ 5.6 µM) | Active | 2.4 (≈ 10.3 µM)
C[C@@H]1C2=C[C@H]3[C@@H](C[C@@]2(C)CC[C@@H]1O)OC(=O)[C@@]3(O)CCl [RACEMOSALACTONE B] | 37.3 (≈ 124 µM) | > 50 | > 50 |  | 
C[C@@H]1C(=O)O[C@@H]2C[C@@]3(C)CCC[C@H](C)C3=C[C@]12O [RACEMOSALACTONE C] | 27.8 (≈ 111 µM) | > 50 | > 50 |  | 
CO[C@@]12[C@H](COC(N)=O)C3=C(C(=O)C(C)=C(N)C3=O)N1C[C@@H]1N[C@@H]12 [MITOMYCIN] | 0.54 (≈ 1.62 µM) | 0.15 (≈ 0.449 µM) | 0.14 (≈ 0.419 µM) |  | 
C=C1C(=O)O[C@@H]2C[C@@]3(C)CCCC(=C)[C@]3(O)C[C@H]12 [TELEKIN] | 4.27 (≈ 17.2 µM) | 3.5 (≈ 14.1 µM) | 8.14 (≈ 32.8 µM) |  | 
C=C1C(=O)O[C@@H]2C[C@@]3(C)CCCC(C)=C3C[C@H]12 [ALLOALANTOLACTONE] | 2.67 (≈ 11.5 µM) | 3.87 (≈ 16.7 µM) | 3.57 (≈ 15.4 µM) |  | 
C[C@@H]1C2=C[C@H]3[C@@H](C[C@@]2(C)CC[C@@H]1O)OC(=O)[C@@H]3C | > 50 | > 50 | > 50 |  | 
C[C@H]1C(=O)O[C@@H]2CC3=C[C@@H](O)C[C@H](C)[C@@]3(C)C[C@@H]21 [RACEMOSALACTONE E] | 38.6 (≈ 154 µM) | > 50 | > 50 |  | 
C[C@@H]1C(=O)O[C@@H]2C[C@@]3(C)C[C@@H](O)C[C@H](C)C3=C[C@H]12 | 24.8 (≈ 99.1 µM) | 20.1 (≈ 80.3 µM) | 26.1 (≈ 104 µM) |  | 
C[C@@H]1CCC[C@]2(C)C[C@@H]3OC(=O)C(CO)=C3C=C12 [MACROPHYLLILACTONE E] | 16.2 (≈ 65.3 µM) | 28.5 (≈ 115 µM) | 31.2 (≈ 126 µM) |  | 
C=C1C(=O)O[C@@H]2C[C@@]3(C)CCC[C@H](C)[C@]3(O)C[C@H]12 [RACEMOSALACTONE A] | 1.51 (≈ 6.03 µM) | 1.88 (≈ 7.51 µM) | 2.76 (≈ 11 µM) |  | 
C=C1C(=O)O[C@@H]2C[C@@]3(C)CCC[C@H](C)[C@@]34O[C@H]4[C@H]12 | 1.59 (≈ 6.4 µM) | 1.32 (≈ 5.32 µM) | 2.73 (≈ 11 µM) |  | 

— ChEMBL document CHEMBL2331153, “Structural investigation and biological activity of sesquiterpene lactones from the traditional Chinese herb Inula racemosa” (J Nat Prod, 2013)
